Data reported in ChEMBL document CHEMBL1139692, “Optimization of pyrimidinyl- and triazinyl-amines as non-nucleoside inhibitors of HIV-1 reverse transcriptase” (Bioorg Med Chem Lett, 2006).

Columns and labels:
[1] = system: Human immunodeficiency virus 1; assay: Antiviral activity against HIV1 3B in MT2 cells; assay type: functional, organism-based; details: Human immunodeficiency virus 1, 3B
Procedure, shortened: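 HIV-1 IIIB infection of human MT-2 T-cells. Protection was read by MTT colorimetric assay. Curves used triplicate samples at each concentration.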

[2] = Cytotoxicity against MT2 cells; assay type: cell-based; details: human
Procedure, shortened: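 Growth of MT-2 cells was measured by MTT colorimetric read-out, run at the same time as the anti-HIV-1 IIIB protection assay.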

[3] = Ratio of CC50 for MT cells/EC50 for HIV1; assay type: functional

SMILES	EC50 [1]	CC50 [2]	Ratio CC50/EC50 [3]
CC(C)=CCOc1cc(Nc2nccc(N)n2)ccc1Cl	75 nM	0.5 µM	–
COCc1ccnc(Nc2ccc(Cl)c(OCC=C(C)C)c2)n1	–	> 25 µM	–
CC(C)=CCOc1cc(Nc2ncccn2)ccc1C#N	17 nM	0.036 µM	–
COc1cc(OC)nc(Nc2ccc(Cl)c(OCC=C(C)C)c2)n1	250 nM	28 µM	–
CC(C)=CCOc1cc(Nc2ncccn2)ccc1Cl	200 nM	2.5 µM	–
CC(C)=CCOc1cc(Nc2nccc(C)n2)ccc1Cl	39 nM	0.15 µM	–
CCc1ccnc(Nc2ccc(Cl)c(OCC=C(C)C)c2)n1	16 nM	0.33 µM	–
COc1ccnc(Nc2ccc(Cl)c(Oc3ccc(C)cc3)c2)n1	10000 nM	> 100 µM	–
COc1cc(OC)nc(Nc2ccc(C#N)c(OCC=C(C)C)c2)n1	160 nM	0.81 µM	–
Clc1ccc(Nc2ncccn2)cc1Oc1ccccc1	13000 nM	30 µM	–
C/C=C/COc1cc(Nc2nccc(OC)n2)ccc1Cl	89 nM	17 µM	–
COc1ccnc(Nc2ccc(Cl)c(Sc3ccccc3)c2)n1	320 nM	21 µM	–
COc1ncnc(Nc2ccc(Cl)c(OCC=C(C)C)c2)n1	31 nM	18 µM	–
CC(C)=CCOc1cc(Nc2ncnc(Cl)n2)ccc1Cl	–	45 µM	–
CCOc1ccnc(Nc2ccc(Cl)c(OCC=C(C)C)c2)n1	41 nM	19 µM	–
C/C=C/COc1cc(Nc2ncccn2)ccc1Cl	2300 nM	31 µM	–
CC(C)=CCOc1cc(Nc2nc(C)nc(Cl)n2)ccc1Cl	12000 nM	40 µM	–
COc1nc(C)nc(Nc2ccc(Cl)c(OCC=C(C)C)c2)n1	100 nM	12 µM	–
COc1nc(Nc2ccc(C#N)c(OCC=C(C)C)c2)nc(OC)n1	22 nM	> 100 µM	>1000
CSc1ncnc(Nc2ccc(C#N)c(OCC=C(C)C)c2)n1	5 nM	8.4 µM	>1000

SMILES	EC50 [1]	CC50 [2]	Ratio CC50/EC50 [3]
COc1ccnc(Nc2ccc(Cl)c(Oc3ccccc3)c2)n1	2500 nM	38 µM	–
COc1ccnc(Nc2ccc(Cl)c(Oc3ccccc3C)c2)n1	–	13 µM	–
CNc1ccnc(Nc2ccc(Cl)c(OCC=C(C)C)c2)n1	6 nM	0.69 µM	–
COc1ccnc(Nc2ccc(Cl)c(Oc3cccc(C)c3)c2)n1	540 nM	18 µM	–
CC(C)=CCOc1cc(Nc2nccc(CO)n2)ccc1Cl	–	0.22 µM	–
COc1ccnc(Nc2ccc(Cl)c(OCC=C(C)C)c2)n1	10 nM	9 µM	–
COc1nc(Nc2ccc(Cl)c(OCC=C(C)C)c2)nc(OC)n1	290 nM	20 µM	–
COc1nc(N)nc(Nc2ccc(C#N)c(OCC=C(C)C)c2)n1	9 nM	0.11 µM	–
CC(C)=CCOc1cc(Nc2ncnc(N)n2)ccc1C#N	15 nM	0.2 µM	–
CNc1ncnc(Nc2ccc(Cl)c(OCC=C(C)C)c2)n1	31 nM	3.1 µM	–
CSc1ccnc(Nc2ccc(Cl)c(OCC=C(C)C)c2)n1	18 nM	2.8 µM	–
COc1cc(N)nc(Nc2ccc(Cl)c(OCC=C(C)C)c2)n1	3000 nM	19 µM	–
COc1ccnc(Nc2ccc(C#N)c(OCC=C(C)C)c2)n1	2 nM	–	–
CC(C)=CCOc1cc(Nc2ncnc(N)n2)ccc1Cl	390 nM	48 µM	–
CNc1ccnc(Nc2ccc(C#N)c(OCC=C(C)C)c2)n1	5 nM	0.022 µM	–
COc1nc(Cl)nc(Nc2ccc(Cl)c(OCC=C(C)C)c2)n1	–	26 µM	–
CC(C)=CCOc1cc(Nc2ncnc(Cl)n2)ccc1C#N	310 nM	> 100 µM	–
O=C1Nc2ccc(Cl)cc2[C@@](C#CC2CC2)(C(F)(F)F)O1 [EFAVIRENZ]	–	> 0.1 µM	–
Cc1cc(C#N)cc(C)c1Oc1nc(Nc2ccc(C#N)cc2)nc(N)c1Br [ETRAVIRINE]	–	> 1 µM	–
Cc1ccnc2c1NC(=O)c1cccnc1N2C1CC1 [NEVIRAPINE]	–	> 10 µM	–
